Laboratory results from ChEMBL document CHEMBL1142570, “Aurantosides G, H, and I: three new tetramic acid glycosides from a Papua New Guinea Theonella swinhoei” (J Nat Prod, 2005).
Activity calls are given as the source filed them.

What was measured:
[1] = system: Human immunodeficiency virus 1; assay: Antiviral activity against HIV1 at 1 ug/ml; assay type: functional, organism-based
[2] = system: Human immunodeficiency virus 1; assay: Antiviral activity against HIV1 at 10 ug/ml; assay type: functional, organism-based
HCT-116 [3] = assay: Cytotoxicity against human HCT 116 with null p53 mutant at 0.009 to 152 uM by MTT assay; assay type: functional
Procedure, shortened: (§1)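 HCT116 p53+/+ and p53-/- cells grown in McCoy's medium with 2 mM L-glutamine, 1 mM sodium pyruvate, penicillin/streptomycin and 10% FBS at 37 °C, 5% CO2. Seeded at 4 × 10^5 cells/well and left to attach for 24 h. Exposed to 0-78 µg/mL compound for 72 h. MTT added (final 0.25 mg/mL) for 3 h, formazan dissolved in DMSO, A570 read, IC50 by curve fitting.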

HCT-116 [4] = assay: Cytotoxicity against human HCT 116 with wild type p53 at 0.008 to 124 uM by MTT assay; assay type: functional; procedure, shortened: as §1
HCT-116 [5] = assay: Cytotoxicity against human HCT 116 with null p53 mutant p53 at 0.008 to 124 uM by MTT assay; assay type: functional; procedure, shortened: as §1
HCT-116 [6] = assay: Cytotoxicity against human HCT 116 with null p53 mutant at 0.006 to 103 uM by MTT assay; assay type: functional; procedure, shortened: as §1
HCT-116 [7] = assay: Cytotoxicity against human HCT 116 with wild type p53 at 0.009 to 152 uM by MTT assay; assay type: functional; procedure, shortened: as §1
HCT-116 [8] = assay: Cytotoxicity against human HCT 116 with wild type p53 at 0.006 to 103 uM by MTT assay; assay type: functional; procedure, shortened: as §1

Measured: Activity

C/C(Cl)=C/C=C/C=C/C=C/C=C/C(O)=C1\C(=O)[C@H](CC(N)=O)N([C@@H]2OC[C@@H](O)[C@H](O)[C@H]2O)C1=O
inactive: [1] | [2] | HCT-116 [3] | HCT-116 [4] | HCT-116 [5] | HCT-116 [6] | HCT-116 [7] | HCT-116 [8]

C/C(Cl)=C/C=C/C=C/C=C/C=C/C(O)=C1\C(=O)[C@H](CC(N)=O)N([C@@H]2OC[C@@H](O)[C@H](O)[C@H]2O[C@@H]2OC[C@@H](O)[C@@H](O)[C@@H]2O)C1=O
inactive: [1] | [2] | HCT-116 [3] | HCT-116 [4] | HCT-116 [5] | HCT-116 [6] | HCT-116 [7] | HCT-116 [8]

CO[C@@H]1[C@H](O[C@@H]2CO[C@@H](O[C@@H]3[C@@H](O)[C@H](O)CO[C@H]3N3C(=O)/C(=C(O)/C=C/C=C/C=C/C=C/C=C(/C)Cl)C(=O)[C@@H]3CC(N)=O)[C@@H](O)[C@@H]2O)O[C@H](C)[C@H]1O
inactive: [1] | [2] | HCT-116 [3] | HCT-116 [4] | HCT-116 [5] | HCT-116 [6] | HCT-116 [7] | HCT-116 [8]
